Data taken from ChEMBL document CHEMBL5042469, “Unique Molecular Interaction with the Histone Deacetylase 6 Catalytic Tunnel: Crystallographic and Biological Characterization of a Model Chemotype” (J Med Chem, 2021).
The source made the active and inactive calls. No cut-off for these calls is given here.

Key:
[1] = molecular target: T1, Protein deacetylase HDAC6 (Homo sapiens) (UniProt Q9UBN7); assay: Inhibition of HDAC6 in human MV4-11 cells assessed as increase in acetylation of alpha tubulin at 0.25 uM by Western blot analysis; format: cell-based
T1 sequence (whole entry): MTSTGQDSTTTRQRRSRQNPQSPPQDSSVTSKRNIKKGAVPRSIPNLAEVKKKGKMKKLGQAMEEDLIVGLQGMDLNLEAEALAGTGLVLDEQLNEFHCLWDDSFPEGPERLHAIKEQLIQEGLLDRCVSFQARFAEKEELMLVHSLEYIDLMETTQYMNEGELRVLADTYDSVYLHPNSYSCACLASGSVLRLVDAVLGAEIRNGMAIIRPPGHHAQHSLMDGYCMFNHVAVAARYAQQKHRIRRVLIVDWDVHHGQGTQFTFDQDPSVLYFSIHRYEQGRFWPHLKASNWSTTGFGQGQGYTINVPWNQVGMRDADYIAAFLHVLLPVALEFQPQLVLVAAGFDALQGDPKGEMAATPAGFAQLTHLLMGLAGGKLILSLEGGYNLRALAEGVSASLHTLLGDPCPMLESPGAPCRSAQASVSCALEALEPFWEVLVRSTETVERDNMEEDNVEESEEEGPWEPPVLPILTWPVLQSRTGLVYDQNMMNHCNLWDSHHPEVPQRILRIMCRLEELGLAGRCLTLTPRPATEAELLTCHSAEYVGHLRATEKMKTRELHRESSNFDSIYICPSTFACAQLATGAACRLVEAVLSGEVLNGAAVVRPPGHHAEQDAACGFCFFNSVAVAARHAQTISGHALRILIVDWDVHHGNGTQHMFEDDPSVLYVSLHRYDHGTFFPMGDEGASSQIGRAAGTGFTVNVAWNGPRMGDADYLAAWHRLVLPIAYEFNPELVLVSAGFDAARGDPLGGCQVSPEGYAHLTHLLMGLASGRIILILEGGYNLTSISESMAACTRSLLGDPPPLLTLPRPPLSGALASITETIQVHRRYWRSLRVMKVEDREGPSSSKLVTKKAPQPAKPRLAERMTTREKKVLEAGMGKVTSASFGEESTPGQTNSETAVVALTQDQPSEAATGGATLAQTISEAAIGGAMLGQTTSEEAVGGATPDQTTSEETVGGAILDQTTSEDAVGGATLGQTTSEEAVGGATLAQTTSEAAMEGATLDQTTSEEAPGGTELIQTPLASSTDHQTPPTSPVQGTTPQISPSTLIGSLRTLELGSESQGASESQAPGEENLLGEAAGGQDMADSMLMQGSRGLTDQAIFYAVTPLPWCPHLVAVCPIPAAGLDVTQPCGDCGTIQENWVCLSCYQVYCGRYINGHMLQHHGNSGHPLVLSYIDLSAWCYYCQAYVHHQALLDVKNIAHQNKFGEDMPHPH
Procedure, shortened: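 MV4-11 cells incubated with compound for 6 h (0.25–1 μM range), then lysed in RIPA buffer. Lysates were BCA-quantified and run on 4–20% SDS-PAGE, then transferred to nitrocellulose and blocked in 5% milk/PBST. Primary anti-acetyl-α-tubulin mouse monoclonal and HSC70 (1:1000) were applied overnight at 4 °C, followed by HRP anti-mouse (1:5000) and ECL detection.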

[2] = molecular target: T1, Protein deacetylase HDAC6 (Homo sapiens); assay: Inhibition of HDAC6 in human HeLa cells assessed as acetylation of alpha tubulin accumulation at 0.1 uM by DAPI staining based immunofluorescent assay; format: cell-based
Procedure, shortened: (§1)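 HeLa cells plated to sub-confluency and treated after 24 h with compound at 0.1 or 2 μM for 6 h; DMSO served as vehicle control. Cells were fixed (4% formaldehyde), permeabilized (1% Triton X-100) and blocked in 5% BSA for 1 h at room temperature. Staining used anti-acetyl-α-tubulin (1:100) plus anti-acetyl-H3 Lys18 (1:50) with DAPI counterstain, then imaging and quantification. Values are the mean of duplicates.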

[3] = molecular target: T1, Protein deacetylase HDAC6 (Homo sapiens); assay: Inhibition of HDAC6 in human HeLa cells assessed as acetylation of alpha tubulin accumulation at 2 uM by DAPI staining based immunofluorescent assay; format: cell-based; procedure, shortened: as §1
RPMI-8226 = assay: Anti-proliferative activity against human RPMI-8226 cells assessed as cell viability measured after 72 hrs by Cell-Titer assay; format: functional, cell-based; conditions: RPMI-8226, 72 h
Procedure, shortened: (§2)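 Cells in RPMI-1640 with 10% FBS (AML3 in IMDM with 10% FBS). Cells were plated in 96-well plates, and after 24 h compounds or vehicle (0.5% DMSO) were added. CellTiter-Blue was added after 72 h and fluorescence was read at 560/590 nm. IC50 was obtained by non-linear regression.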

MM1.S = assay: Anti-proliferative activity against human MM1.S cells assessed as cell viability measured after 72 hrs by Cell-Titer assay; format: functional, cell-based; procedure, shortened: as §2
U-87 MG = assay: Anti-proliferative activity against human U87G cells assessed as cell viability measured after 72 hrs by Cell-Titer assay; format: functional, cell-based, U-87MG ATCC
Procedure, shortened: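 U87G cells grown in EMEM with 10% FBS were plated in 96-well plates and dosed after 24 h, with 0.5% DMSO as vehicle. CellTiter-Blue read-out at 560/590 nm fluorescence after 72 h. IC50 by non-linear regression.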

MOLM-13 = assay: Anti-proliferative activity against human MOLM-13 cells assessed as cell viability measured after 72 hrs by Cell-Titer assay; format: functional, cell-based; conditions: MOLM-13, 72 h; procedure, shortened: as §2
MV4-11 = assay: Anti-proliferative activity against human MV4-11 cells assessed as cell viability measured after 72 hrs by Cell-Titer assay; format: functional, cell-based; conditions: MV4-11, 72 h
Procedure, shortened: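 MV4-11 cells grown in IMDM with 10% FBS were plated in 96-well plates. After 24 h, compounds or vehicle (0.5% DMSO) were added. After 72 h, CellTiter-Blue was added and fluorescence was read at 560/590 nm. IC50 came from non-linear regression.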

Jurkat = assay: Anti-proliferative activity against human Jurkat cells assessed as cell viability measured after 72 hrs by Cell-Titer assay; format: functional, cell-based; procedure, shortened: as §2
OCI-AML-3 = assay: Anti-proliferative activity against human AML-3 cells assessed as cell viability measured after 72 hrs by Cell-Titer assay; format: functional, cell-based; conditions: OCI-AML-3, 72 h; procedure, shortened: as §2
[4] = Anti-proliferative activity against human AR230 cells assessed as cell viability measured after 72 hrs by Cell-Titer assay; format: functional, cell-based
Procedure, shortened: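 AR230 cells were maintained in RPMI-1640 with 10% FBS, 2 mM L-glutamine and 1 μM imatinib. Cells were plated in 96-well plates and dosed after 24 h, with 0.5% DMSO as vehicle. CellTiter-Blue fluorescence was read at 560/590 nm after 72 h. IC50 by non-linear regression.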

BV-173 = assay: Anti-proliferative activity against human BV-173 cells assessed as cell viability measured after 72 hrs by Cell-Titer assay; format: functional, cell-based; conditions: BV-173, 72 h; procedure, shortened: as §2
HeLa = assay: Anti-proliferative activity against human HeLa cells assessed as cell viability measured after 72 hrs by Cell-Titer assay; format: functional, cell-based
Procedure, shortened: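 HeLa cells grown in DMEM with 10% FBS were plated in 96-well plates. After 24 h they were treated with compound or 0.5% DMSO vehicle. CellTiter-Blue was added at 72 h and read at 560/590 nm fluorescence. IC50 from non-linear regression.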

[5] = Anti-proliferative activity against human MRC9 cells assessed as cell viability measured after 72 hrs by Cell-Titer assay; format: functional, cell-based; conditions: MRC9, 72 h; procedure, shortened: as §2

Row | Activity [1] | Activity [2] | Activity [3] | IC50 (RPMI-8226) [nM] | IC50 (MM1.S) [nM] | IC50 (U-87 MG) [nM] | IC50 (MOLM-13) [nM] | IC50 (MV4-11) [nM] | IC50 (Jurkat) [nM] | IC50 (OCI-AML-3) [nM] | IC50 (HeLa) [nM] | SMILES | IC50 [4] [nM] | IC50 (BV-173) [nM] | IC50 [5] [nM]
1 | Active | inactive | inactive | 6500 | 1600 | 9100 | 13500 | 1200 | 1200 | 7700 | 7000 | O=C(CCCCCCNC(=O)c1cnc(N(c2ccccc2)c2ccccc2Cl)nc1)NO [CITARINOSTAT] | 4300 | 900 | 30400
2 | Active | inactive | Active | 700 | 700 | 2000 | 2000 | 600 | 1900 | 3300 | 3500 | O=C(NO)c1ccc(CN(Cc2cccnc2)S(=O)(=O)c2cc(F)c(F)c(F)c2F)cc1 | 1500 | 1700 | > 50000
